Test results from ChEMBL document CHEMBL1156657, “Structures and absolute configurations of sulfate-conjugated triterpenoids including an antifungal chemical defense of the green macroalga Tydemania expeditionis” (J Nat Prod, 2008).

What was measured:
[1] = tested on: PC-3; assay: Antitumor activity against human PC3 cells after 72 hrs by MTT assay; type: functional, cell-based; conditions: PC-3, 72 h
How it was run: (§1)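 Cells seeded in 96-well plates; compounds added 24 h after seeding and left on for 72 h. Viable cells read spectrophotometrically after MTS tetrazolium staining, with dye conversion taken as proportional to live cells. IC50 for each cell line derived from dose–response curves.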

[2] = Antitumor activity against human LNCaP-FGC cells after 72 hrs by MTT assay; type: functional, cell-based; conditions: LNCaP-Clone-FGC; how it was run: as §1
[3] = tested on: Rotifers; assay: Toxicity against Rotifers assessed as feeding at 10 ppm after 45 mins by injestion toxicity assay; type: organism-based; conditions: rotifera, in vivo, 0.75 h
[4] = tested on: MDA-MB-468; assay: Antitumor activity against human MDA-MB-468 cells after 72 hrs by MTT assay; type: functional, cell-based; conditions: MDA-MB-468, 72 h; how it was run: as §1
[5] = tested on: NCI-H446; assay: Antitumor activity against human NCI-H446 cells after 72 hrs by MTT assay; type: functional, cell-based; conditions: NCI-H446, 72 h; how it was run: as §1
[6] = tested on: MDA-MB-231; assay: Antitumor activity against human MDA-MB-231 cells after 72 hrs by MTT assay; type: functional, cell-based; conditions: MDA-MB-231, 72 h; how it was run: as §1
[7] = tested on: SHP77; assay: Antitumor activity against human SHP77 cells after 72 hrs by MTT assay; type: functional, cell-based; conditions: SHP77, 72 h; how it was run: as §1
[8] = tested on: DU-145; assay: Antitumor activity against human Du145 cells after 72 hrs by MTT assay; type: functional, cell-based; conditions: DU-145, 72 h; how it was run: as §1
[9] = tested on: CCRF-CEM; assay: Antitumor activity against human CCRF-CEM cells after 72 hrs by MTT assay; type: functional, cell-based; how it was run: as §1
[10] = tested on: BT-549; assay: Antitumor activity against human BT549 cells after 72 hrs by MTT assay; type: functional, cell-based; conditions: BT-549, 72 h; how it was run: as §1
[11] = tested on: DU-4475; assay: Antitumor activity against human DU4475 cells after 72 hrs by MTT assay; type: functional, cell-based; conditions: DU-4475, 72 h
[12] = tested on: HCT-116; assay: Antitumor activity against human HCT116 cells after 72 hrs by MTT assay; type: functional, cell-based; conditions: HCT-116, 72 h; how it was run: as §1
[13] = Antitumor activity against human A2780/DDP-S cells after 72 hrs by MTT assay; type: functional, cell-based; conditions: A2780, 72 h; how it was run: as §1
[14] = tested on: Lindra thalassiae; assay: Antifungal activity against Lindra thalassiae ATCC 56663 after 6 days; type: functional, organism-based; conditions: Lindriella thalassiae, ATCC 56663, 144 h
How it was run: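 Growth inhibition of marine fungal pathogen Lindra thalassiae ATCC 56663. IC50 derived from dose–response curves.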

[15] = tested on: Lindra thalassiae; assay: Antifungal activity against Lindra thalassiae ATCC 56663 at 0.67 mg/mL after 6 days; type: functional, Lindriella thalassiae

SMILES | IC50 [1] | IC50 [2] | Activity [3] | IC50 [4] | IC50 [5] | IC50 [6] | IC50 [7] | IC50 [8] | IC50 [9] | IC50 [10] | IC50 [11] | IC50 [12] | IC50 [13] | IC50 [14] | Activity [15]
CC(C)=CC(=O)C[C@@H](C)[C@H]1CC[C@@]2(C)[C@@H]3CC[C@H]4[C@](C)(CO)[C@@H](O)CC[C@@]45C[C@@]35CC[C@]12C | 6 µM | 6 µM | 9% | 6 µM | 6 µM | 6 µM | 6 µM | 6 µM | 6 µM | 6 µM | 6 µM | 6 µM | 6 µM | – | –
CC(C)=CC(=O)C[C@@H](C)[C@H]1CC[C@@]2(C)[C@@H]3CC[C@H]4[C@](C)(COS(=O)(=O)[O-])[C@@H](OS(=O)(=O)[O-])CC[C@@]45C[C@@]35CC[C@]12C.[Na+].[Na+] | 31 µM | 31 µM | 9% | 31 µM | 31 µM | 31 µM | 31 µM | 31 µM | 31 µM | 31 µM | 31 µM | 31 µM | 31 µM | – | –
CC(C)C[C@H](O)C[C@@H](C)[C@H]1CC[C@@]2(C)[C@@H]3CC[C@H]4[C@](C)(CO)[C@@H](OS(=O)(=O)O)CC[C@@]45C[C@@]35CC[C@]12C | – | – | – | – | – | – | – | – | – | – | – | – | – | 30 µM | –
CC(C)=CC(=O)C[C@@H](C)[C@H]1CC[C@@]2(C)[C@@H]3CC[C@H]4[C@](C)(CO)[C@@H](OS(=O)(=O)[O-])CC[C@@]45C[C@@]35CC[C@]12C.[Na+] | 6 µM | 6 µM | 9% | 6 µM | 6 µM | 6 µM | 6 µM | 6 µM | 6 µM | 6 µM | 6 µM | 6 µM | 6 µM | – | –
CC(C)C[C@H](O)C[C@@H](C)[C@H]1CC[C@@]2(C)[C@@H]3CC[C@H]4[C@](C)(COS(=O)(=O)O)[C@@H](O)CC[C@@]45C[C@@]35CC[C@]12C | – | – | – | – | – | – | – | – | – | – | – | – | – | 55 µM | –
CC(C)=CC(=O)C[C@@H](C)[C@H]1CC[C@@]2(C)[C@@H]3CC[C@H]4[C@](C)(COS(=O)(=O)[O-])[C@@H](O)CC[C@@]45C[C@@]35CC[C@]12C.[Na+] | 6 µM | 6 µM | 9% | 6 µM | 6 µM | 6 µM | 6 µM | 6 µM | 6 µM | 6 µM | 6 µM | 6 µM | 6 µM | – | –
CC(C)CC(=O)C[C@@H](C)[C@H]1CC[C@@]2(C)[C@@H]3CC[C@H]4[C@](C)(COS(=O)(=O)[O-])[C@@H](OS(=O)(=O)[O-])CC[C@@]45C[C@@]35CC[C@]12C.[Na+].[Na+] | 31 µM | 31 µM | 9% | 31 µM | 31 µM | 31 µM | 31 µM | 31 µM | 31 µM | 31 µM | 31 µM | 31 µM | 31 µM | – | –
CC(C)C[C@H](O)C[C@@H](C)[C@H]1CC[C@@]2(C)[C@@H]3CC[C@H]4[C@](C)(COS(=O)(=O)[O-])[C@@H](OS(=O)(=O)[O-])CC[C@@]45C[C@@]35CC[C@]12C.[Na+].[Na+] | 31 µM | 31 µM | 9% | 31 µM | 31 µM | 31 µM | 31 µM | 31 µM | 31 µM | 31 µM | 31 µM | 31 µM | 31 µM | 26 µM | 670 µg/mL
CC(C)CC(=O)C[C@@H](C)[C@H]1CC[C@@]2(C)C3=C(CC[C@]12C)[C@@]1(C)CC[C@H](OS(=O)(=O)[O-])[C@@](C)(COS(=O)(=O)[O-])[C@@H]1CC3.[Na+].[Na+] | 31 µM | 31 µM | 9% | 31 µM | 31 µM | 31 µM | 31 µM | 31 µM | 31 µM | 31 µM | 31 µM | 31 µM | 31 µM | – | –
